Experiments:
MV4-11 [1] = test: Induction of apoptosis in human MV4-11 cells assessed as late apoptotic cells at 10 uM after 72 hrs by Annexin V FITC/PI staining based flow cytometry analysis (reference value: 3.41%); type: functional
MV4-11 [2] = test: Induction of cell cylce arrest in human MV4-11 cells assessed as accumulation of cells at G1 phase at 3 uM after 72 hrs by RNase A/propidium iodide staining based flow cytometry (reference value: 64.41%); type: functional
How it was run: (§1)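 MV4-11 cells were seeded at 8 × 10⁴, held overnight at 37 °C with 5% CO2, then treated 72 h at 3 or 10 µM against a DMSO diluent control. Pellets were fixed in 70% ethanol on ice for 15 min, then stained 1 h at room temperature with PI, 0.1 mg/mL RNase A and 0.05% Triton X-100. Sub-G1, G1, S and G2/M fractions were read by flow cytometry.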

A2780 = test: Antiproliferative activity against human A2780 cells assessed as growth inhibition incubated for 72 hrs by MTT assay; type: functional
MV4-11 [3] = test: Antiproliferative activity against human MV4-11 cells assessed as growth inhibition after 72 hrs by resazurin assay; type: functional
How it was run: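 MV4-11 cells kept at 37 °C with 5% CO2 in ATCC-recommended medium plus 10% FBS. In-house resazurin viability assay after 72 h exposure. GI50 reported as mean ± standard deviation from at least two replicates.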

MV4-11 [4] = test: Induction of cell cylce arrest in human MV4-11 cells assessed as accumulation of cells at G2 phase at 3 uM after 72 hrs by RNase A/propidium iodide staining based flow cytometry (reference value: 12.61%); type: functional; how it was run: as §1
MV4-11 [5] = test: Induction of cell cylce arrest in human MV4-11 cells assessed as accumulation of cells at sub G1 phase at 10 uM after 72 hrs by RNase A/propidium iodide staining based flow cytometry (reference value: 1.58%); type: functional; how it was run: as §1
[6] = biological target: Leucine-rich repeat serine/threonine-protein kinase 2 (Homo sapiens, UniProt Q5S007); test: Inhibition of human LRRK2 using RLGRDKYKTLRQIRQ as substrate after 40 mins in presence of [gamma-33ATP] by scintillation counting based radiometry assay
[7] = Cmax in BALB/c mouse at 2 mg/kg, iv measured upto 24 hrs by LC/MS/MS analysis; type: ADME, organism-based; set-up: route intravenous, dose 2 mg/kg, time <=24; details: in vivo
MV4-11 [8] = test: Induction of cell cylce arrest in human MV4-11 cells assessed as accumulation of cells at sub G1 phase at 3 uM after 72 hrs by RNase A/propidium iodide staining based flow cytometry (reference value: 1.58%); type: functional; how it was run: as §1
[9] = biological target: T1, Receptor-type tyrosine-protein kinase FLT3 (Homo sapiens, UniProt P36888); test: Inhibition of human FLT3 using EAIYAAPFAKKK as substrate incubated for 40 mins in presence of [gamma-33ATP] by scintillation counting based radiometry assay
T1 sequence (P36888 whole entry): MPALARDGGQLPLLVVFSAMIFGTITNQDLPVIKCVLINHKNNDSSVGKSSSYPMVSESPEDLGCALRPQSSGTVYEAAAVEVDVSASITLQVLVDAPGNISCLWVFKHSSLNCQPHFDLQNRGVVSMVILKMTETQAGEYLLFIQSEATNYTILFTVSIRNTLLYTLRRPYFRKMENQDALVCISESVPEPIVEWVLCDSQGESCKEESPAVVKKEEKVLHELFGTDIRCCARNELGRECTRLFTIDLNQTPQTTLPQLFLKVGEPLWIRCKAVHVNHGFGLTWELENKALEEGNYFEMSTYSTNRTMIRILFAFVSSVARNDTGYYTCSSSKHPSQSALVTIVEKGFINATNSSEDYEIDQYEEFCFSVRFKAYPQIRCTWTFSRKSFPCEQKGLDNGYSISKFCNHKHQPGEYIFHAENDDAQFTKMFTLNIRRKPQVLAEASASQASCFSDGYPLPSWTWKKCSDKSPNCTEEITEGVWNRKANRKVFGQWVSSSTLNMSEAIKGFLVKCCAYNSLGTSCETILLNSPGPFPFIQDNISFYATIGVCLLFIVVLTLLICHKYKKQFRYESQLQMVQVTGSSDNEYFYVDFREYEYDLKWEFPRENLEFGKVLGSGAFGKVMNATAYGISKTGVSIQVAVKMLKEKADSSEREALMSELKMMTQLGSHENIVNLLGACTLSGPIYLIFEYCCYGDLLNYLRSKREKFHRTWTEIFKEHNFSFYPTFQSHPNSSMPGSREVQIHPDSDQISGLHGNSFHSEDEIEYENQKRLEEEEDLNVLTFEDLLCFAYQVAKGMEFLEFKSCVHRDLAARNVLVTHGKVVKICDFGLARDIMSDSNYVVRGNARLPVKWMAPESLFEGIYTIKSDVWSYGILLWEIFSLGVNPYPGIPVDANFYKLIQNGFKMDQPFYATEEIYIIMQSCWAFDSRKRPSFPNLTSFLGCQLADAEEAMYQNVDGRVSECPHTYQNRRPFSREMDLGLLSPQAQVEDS

MV4-11 [10] = test: Induction of apoptosis in human MV4-11 cells assessed as viable cells at 3 uM after 72 hrs by Annexin V FITC/PI staining based flow cytometry analysis (reference value: 93.63%); type: functional; details: read-out: Activity
[11] = AUC in Sprague-Dawley rat at 20 mg/kg, po measured upto 24 hrs by LC/MS/MS analysis; type: ADME, organism-based; set-up: route oral, dose 20 mg/kg, time <=24; details: in vivo
[12] = Oral bioavailability in Sprague-Dawley rat at 20 mg/kg measured upto 24 hrs by LC/MS/MS analysis; type: ADME, organism-based; details: in vivo
[13] = Half life in Sprague-Dawley rat at 20 mg/kg, po measured upto 24 hrs by LC/MS/MS analysis; type: ADME, organism-based; details: in vivo
MDA-MB-468 = test: Antiproliferative activity against human MDA-MB-468 cells assessed as growth inhibition incubated for 72 hrs by MTT assay; type: functional
MV4-11 [14] = test: Induction of apoptosis in human MV4-11 cells assessed as early apoptotic cells at 3 uM after 72 hrs by Annexin V FITC/PI staining based flow cytometry analysis (reference value: 2.73%); type: functional
[15] = biological target: Cyclin-dependent kinase 1/cyclin B1 (Homo sapiens) (UniProt P06493+P14635); test: Inhibition of CDK1/Cyclin B (unknown origin) assessed as residual activity at 1 uM relative to control; type: protein-complex assay
[16] = AUC in Sprague-Dawley rat at 5 mg/kg, iv measured upto 24 hrs by LC/MS/MS analysis; type: ADME, organism-based; set-up: route intravenous, dose 5 mg/kg, time <=24; details: in vivo
MV4-11 [17] = test: Induction of apoptosis in human MV4-11 cells assessed as early apoptotic cells at 10 uM after 72 hrs by Annexin V FITC/PI staining based flow cytometry analysis (reference value: 2.73%); type: functional
[18] = Half life in BALB/c mouse at 10 mg/kg, po measured upto 24 hrs by LC/MS/MS analysis; type: ADME, organism-based; details: in vivo

Chain of Leucine-rich repeat serine/threonine-protein kinase 2 (Q5S007 whole entry): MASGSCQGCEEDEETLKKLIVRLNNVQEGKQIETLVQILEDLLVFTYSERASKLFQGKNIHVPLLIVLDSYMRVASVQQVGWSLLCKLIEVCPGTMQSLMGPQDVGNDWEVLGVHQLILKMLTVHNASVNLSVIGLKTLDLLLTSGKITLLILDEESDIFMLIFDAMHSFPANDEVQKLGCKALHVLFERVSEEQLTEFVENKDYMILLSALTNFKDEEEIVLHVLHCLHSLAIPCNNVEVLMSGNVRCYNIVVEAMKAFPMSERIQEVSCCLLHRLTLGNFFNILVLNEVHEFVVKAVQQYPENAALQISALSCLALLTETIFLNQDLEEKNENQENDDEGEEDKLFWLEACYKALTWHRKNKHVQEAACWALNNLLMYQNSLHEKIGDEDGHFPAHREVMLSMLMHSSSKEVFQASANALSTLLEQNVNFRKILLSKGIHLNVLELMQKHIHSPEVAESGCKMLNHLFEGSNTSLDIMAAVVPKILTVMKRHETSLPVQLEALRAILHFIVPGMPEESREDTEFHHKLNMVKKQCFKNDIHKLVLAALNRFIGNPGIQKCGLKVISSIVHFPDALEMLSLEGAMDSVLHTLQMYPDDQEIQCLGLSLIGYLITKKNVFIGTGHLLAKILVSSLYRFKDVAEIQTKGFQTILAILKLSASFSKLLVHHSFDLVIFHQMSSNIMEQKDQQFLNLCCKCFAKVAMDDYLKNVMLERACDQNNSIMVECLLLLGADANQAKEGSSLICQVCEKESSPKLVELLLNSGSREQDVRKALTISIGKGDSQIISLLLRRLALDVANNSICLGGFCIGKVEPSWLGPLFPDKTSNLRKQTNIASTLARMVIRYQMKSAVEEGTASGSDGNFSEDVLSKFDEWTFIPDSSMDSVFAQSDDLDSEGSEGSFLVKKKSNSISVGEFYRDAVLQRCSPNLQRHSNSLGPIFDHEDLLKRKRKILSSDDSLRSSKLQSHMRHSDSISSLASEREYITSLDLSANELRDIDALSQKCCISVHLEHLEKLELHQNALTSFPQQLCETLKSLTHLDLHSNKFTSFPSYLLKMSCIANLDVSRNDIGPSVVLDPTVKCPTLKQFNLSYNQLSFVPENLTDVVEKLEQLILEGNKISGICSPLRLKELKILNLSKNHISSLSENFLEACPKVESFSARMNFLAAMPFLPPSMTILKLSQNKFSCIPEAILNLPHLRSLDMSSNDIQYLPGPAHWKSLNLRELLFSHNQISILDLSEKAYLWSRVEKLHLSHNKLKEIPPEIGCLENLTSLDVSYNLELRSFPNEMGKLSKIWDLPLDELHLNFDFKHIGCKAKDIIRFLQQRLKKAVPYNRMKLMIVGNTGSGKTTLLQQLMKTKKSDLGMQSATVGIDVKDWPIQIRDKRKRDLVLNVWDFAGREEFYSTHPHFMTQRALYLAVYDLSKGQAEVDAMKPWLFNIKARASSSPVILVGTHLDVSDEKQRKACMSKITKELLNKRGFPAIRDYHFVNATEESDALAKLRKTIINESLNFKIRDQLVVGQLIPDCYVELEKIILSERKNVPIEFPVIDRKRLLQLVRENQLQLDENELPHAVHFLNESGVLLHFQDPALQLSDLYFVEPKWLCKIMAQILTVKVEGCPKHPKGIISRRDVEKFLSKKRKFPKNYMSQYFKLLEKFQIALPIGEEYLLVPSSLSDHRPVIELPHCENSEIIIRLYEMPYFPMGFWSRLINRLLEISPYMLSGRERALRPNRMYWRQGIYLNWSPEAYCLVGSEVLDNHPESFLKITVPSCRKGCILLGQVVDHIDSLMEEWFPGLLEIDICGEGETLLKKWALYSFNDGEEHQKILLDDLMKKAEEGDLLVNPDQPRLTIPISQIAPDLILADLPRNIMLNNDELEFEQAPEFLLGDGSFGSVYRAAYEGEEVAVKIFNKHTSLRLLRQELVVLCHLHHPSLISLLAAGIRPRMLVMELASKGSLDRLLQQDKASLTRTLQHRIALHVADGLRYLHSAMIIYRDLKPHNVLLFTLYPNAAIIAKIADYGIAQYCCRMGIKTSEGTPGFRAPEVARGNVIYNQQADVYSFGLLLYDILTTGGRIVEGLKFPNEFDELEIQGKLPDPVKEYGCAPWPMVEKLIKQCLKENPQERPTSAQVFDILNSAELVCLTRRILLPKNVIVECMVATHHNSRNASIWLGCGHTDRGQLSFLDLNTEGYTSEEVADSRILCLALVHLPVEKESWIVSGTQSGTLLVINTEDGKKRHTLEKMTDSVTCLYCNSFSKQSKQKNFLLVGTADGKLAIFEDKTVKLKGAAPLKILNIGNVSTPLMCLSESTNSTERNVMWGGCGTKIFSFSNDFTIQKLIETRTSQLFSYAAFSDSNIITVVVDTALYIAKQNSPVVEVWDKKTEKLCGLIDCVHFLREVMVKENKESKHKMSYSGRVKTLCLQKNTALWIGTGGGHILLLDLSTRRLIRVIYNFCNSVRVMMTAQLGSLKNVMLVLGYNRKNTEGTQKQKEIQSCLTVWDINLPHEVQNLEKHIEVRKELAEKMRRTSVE
Chain of Cyclin-dependent kinase 1/cyclin B1 (Homo sapiens) (P06493 whole entry, looked up): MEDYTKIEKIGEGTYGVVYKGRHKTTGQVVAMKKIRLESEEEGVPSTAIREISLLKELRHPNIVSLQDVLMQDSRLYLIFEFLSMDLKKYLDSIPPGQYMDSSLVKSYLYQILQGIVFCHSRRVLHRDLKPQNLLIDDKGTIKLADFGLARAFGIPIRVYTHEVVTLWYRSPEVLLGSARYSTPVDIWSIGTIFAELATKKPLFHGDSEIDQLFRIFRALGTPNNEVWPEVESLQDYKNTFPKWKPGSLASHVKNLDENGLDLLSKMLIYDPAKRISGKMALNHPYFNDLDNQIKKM
Chain of Cyclin-dependent kinase 1/cyclin B1 (Homo sapiens) (P14635 whole entry, looked up): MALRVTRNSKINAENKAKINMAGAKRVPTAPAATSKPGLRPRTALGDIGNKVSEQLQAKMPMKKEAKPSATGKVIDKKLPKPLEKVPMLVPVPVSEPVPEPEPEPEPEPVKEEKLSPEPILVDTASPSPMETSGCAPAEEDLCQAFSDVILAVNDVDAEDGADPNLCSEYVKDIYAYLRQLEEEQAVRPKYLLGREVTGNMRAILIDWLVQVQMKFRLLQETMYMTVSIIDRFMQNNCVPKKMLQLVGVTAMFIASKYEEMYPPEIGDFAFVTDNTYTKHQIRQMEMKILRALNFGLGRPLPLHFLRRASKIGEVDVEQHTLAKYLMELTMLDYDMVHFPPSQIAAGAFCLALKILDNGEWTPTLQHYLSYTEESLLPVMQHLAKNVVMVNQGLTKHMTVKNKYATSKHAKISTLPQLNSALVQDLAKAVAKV

For `Nc1ncc(-c2cc3ccccc3o2)c(N2CCC3(CCNC3=O)CC2)c1Cl`, the Activity (MV4-11 [1]) was 14.01%, the Activity (MV4-11 [2]) was 75.73% and the GI50 (A2780) was 5310 nM. For the same molecule, the GI50 (MV4-11 [3]) was 600 nM, the Activity (MV4-11 [4]) was 8.11% and the Activity (MV4-11 [5]) was 4.89%. It also gave a Ki [6] of 51 nM, a Cmax [7] of 4.16 µM and an Activity (MV4-11 [8]) of 1.73%. It also gave a Ki [9] of 242 nM, a viability at 3 µM (MV4-11 [10]) of 89.5% and an AUC at 24 h [11] of 25.1 µM·h. For the same molecule, the bioavailability [12] was 70%, the half-life [13] was 6.99 h and the GI50 (MDA-MB-468) was 650 nM. The Activity (MV4-11 [14]) was 1.81%, the Activity [15] was 61% and the AUC at 24 h [16] was 8.92 µM·h. The Activity (MV4-11 [17]) was 1.96% and the half-life [18] was 3.44 h.

From ChEMBL document CHEMBL4811251 (Eur J Med Chem, 2021)
